PMI act = increases human mannose-6-phosphate isomerase activity | P34949 | purified human PMI, coupled resazurin fluorescence, 20 min; hits give high values; 1 = vehicle control, 0 substrate-free wells | activation factor at 20 µM | 0.005% of 190,000 active;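 active = activation factor of 2 or more at 20 µM, relative to plate controls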
Target sequence (P34949 whole entry, looked up): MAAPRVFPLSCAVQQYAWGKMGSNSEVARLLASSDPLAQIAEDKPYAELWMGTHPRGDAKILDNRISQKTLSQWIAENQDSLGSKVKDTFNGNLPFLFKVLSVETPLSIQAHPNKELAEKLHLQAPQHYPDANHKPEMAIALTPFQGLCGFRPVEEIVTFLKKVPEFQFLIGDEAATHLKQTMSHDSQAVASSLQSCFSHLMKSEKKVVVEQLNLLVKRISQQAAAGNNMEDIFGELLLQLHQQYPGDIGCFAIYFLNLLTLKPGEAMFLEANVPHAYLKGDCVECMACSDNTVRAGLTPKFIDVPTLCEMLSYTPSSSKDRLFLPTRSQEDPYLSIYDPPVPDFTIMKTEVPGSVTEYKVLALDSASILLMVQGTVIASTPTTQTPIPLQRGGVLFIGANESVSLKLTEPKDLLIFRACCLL
HCT116 PTEN-null = suppresses growth of cells with PTEN deletion. viability, % at 10 µM. 1.2% of 140,000 active. HCT116 PTEN-null viability, CellTiter-Glo, 60 h; hits give low values;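 active = viability at or below a set limit, 4 SD under the median of all tested compounds, cut at about 3.7% in these data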;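 note: PTEN knockout HCT116 line with beta catenin targeted HCT116 as companion control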
L major viab = inhibitors of Leishmania major promastigote growth; Leishmania major promastigotes, resazurin fluorescence viability; inhibition, % at 10 µM; 9% of 200,000 active; AID 1063; in the data active = inhibition above about 50%;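 note: promastigotes grown with compound for 44 hours at 28 °C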
bCat KO growth = beta-catenin-lacking colon tumor cell growth suppression | HCT116 beta-catenin knockout viability, CellTiter-Glo, 60 h; hits give low values | 1.5% of 140,000 active | AID 818 | viability, % at 10 µM;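 active = viability at or under a set limit, the compound median less 4 SD, cut at about 6% in these data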
PMI act satM6P = PMI (human) activation, high substrate; P34949; coupled PMI enzyme assay, resazurin fluorescence, 20 min; hits give high values; 1 = untreated enzyme, 0 = substrate-free blank; activation factor at 20 µM; 0.34% of 190,000 active; AID 1216;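 active = activation factor of 2 or more at 20 µM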
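Test system: human PMI in coupled enzyme assay; Input: PMI at 15 ng/mL final; Medium: HEPES buffer, pH 7.4; Schedule: 20 min incubation at room temperature; Technique: resorufin fluorescence at Ex 544/Em 590 nm; Compound: 20 µM single dose; Probe or stimulus: Near-saturating mannose-6-phosphate, 1.0 mM.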
Numbers stand for hits; i = inactive; nt = no result given. Hits are enriched below; roughly 9.6% of the tested compounds scored in any of these assays.

SMILES	PMI act	HCT116 PTEN-null	L major viab	bCat KO growth	PMI act satM6P
COc1cccc(/C=N/n2c(N)c(S(=O)(=O)c3cccs3)c3nc4ccccc4nc32)c1	i	i	i	i	i
Cc1ccc(C(=O)C2CCN(CC(=O)Nc3ccc(N(C)C)cc3)CC2)cc1	i	i	i	i	i
COc1ccc(-c2nc(-c3cccc(C)c3)nc(N3CCN(C)CC3)c2C#N)cc1	i	i	86	i	i
O=C(NNc1cc(N2CCOCC2)nc(N2CCOCC2)n1)c1ccc(Cl)c(Cl)c1	i	i	i	i	i
Cc1ccc(C)c(OCCCN2CCCC2)c1	i	i	98	i	i
O=C(CC1S/C(=N/N=C/c2cccs2)NC1=O)Nc1ccc(Cl)c(Cl)c1 (configuration not stated)	i	i	i	i	i
CC(C(=O)Nc1cccc([N+](=O)[O-])c1)N1CCN(C/C=C/c2ccccc2)CC1 (configuration not stated)	i	i	82	i	i
CCOc1ccc(NCc2cc3c(C(C)(C)C)nn(-c4ccccc4)c3[nH]c2=O)cc1	i	1.2	i	2.3	i
O=C(Nc1ccc(S(=O)(=O)NCc2ccco2)cc1)c1ccc2ccccc2n1	i	i	52	i	i
CCCCCCn1c(-c2ccco2)nc2oc3cc(OC)ccc3c(=O)c2c1=O	i	i	52	i	i
Cc1cc(O)c(C(C)C)cc1NC(=O)c1cccc(Cl)c1	i	i	i	i	i
O=C(c1ccccn1)N1CC=C(c2ccccc2)CC1	i	nt	i	nt	i
CC(=O)Nc1nc(COc2ccccc2)cs1	i	i	i	i	i
O=C1/C(=C\c2ccncc2)SC(=S)N1C1CCCCC1	i	i	65	i	i
COc1ccc2nc(NNC(=O)C3COc4ccccc4O3)sc2c1 (configuration not stated)	i	i	i	i	i
CC(C)COP(=O)(OCC(C)C)C(Nc1ccccc1)c1ccc2c(c1)OCO2 (configuration not stated)	i	i	i	i	i
O=C(Oc1ccc(Cl)c2cccnc12)c1ccco1	i	i	99	5.3	i
O=C(CCCSc1nc2ccccc2c(=O)[nH]1)c1ccc(F)cc1	i	nt	i	nt	i
CNC(=S)N(CCc1ccc(OC)c(OC)c1)Cc1cc2c(C)cc(C)cc2[nH]c1=O	i	i	69	i	i
COc1cccc2c(=S)c(CCC(C)=O)c(C)[nH]c12	i	i	i	i	2.1
COc1ccccc1N/C(=N/c1nc(C)cc(C)n1)NC(C)=O	i	i	61	i	i
CCCCCc1ccc(S(=O)(=O)NCCc2ccncc2)cc1	i	i	78	i	i
O=C(NCc1ccco1)c1ccc2ccccc2n1	i	nt	i	nt	i
Cn1c(-c2ccc3c(c2)OCO3)cnc1NCc1cccc(O)c1	i	nt	63	nt	i
CCOc1cccc2cc(-c3nnc(NCc4ccco4)s3)c(=O)oc12	i	i	i	i	i
SMILES	PMI act	HCT116 PTEN-null	L major viab	bCat KO growth	PMI act satM6P
CC(C)(C)N=C1C([N+](=O)[O-])=CC=C2C1=NC1(CCCCC1)N2O	i	i	i	i	i
CCC(=O)NC(c1ccccc1OC)c1ccc2cccnc2c1O (configuration not stated)	i	2.7	100.2	3.9	i
O=C(c1ccccc1)c1c[nH]c(C(=O)NCCCN2CCOCC2)c1	i	i	i	i	i
FC(F)(F)c1cnc(/C=C/Nc2ccccc2Cl)c(Cl)c1	i	i	i	i	i
CCNC(=S)N/N=C/c1sccc1C	i	nt	i	nt	i
CC1=CC(=O)C=C(C)C1=NOC(=O)/C=C\c1ccccc1	i	i	53	i	i
CC(C)CCN1CCN(Cc2ccc(C#CCCO)cc2)CC1CCO (configuration not stated)	i	nt	i	nt	i
O=C(CCCc1c[nH]c2ccccc12)Nc1ccc2ccccc2c1	i	i	51.8	i	i
CC(C)(C)c1cc(CCC(=O)NNC(=S)NC(=O)c2ccccc2)cc(C(C)(C)C)c1O	i	i	97	i	i
CC(C)(C)[C@@H]1C=C(C(=O)NC2CC2)O[C@H](OCc2ccc(CO)cc2)C1	i	nt	99	nt	i
CCN1C(=O)C2C(C1=O)N1C(c3cccs3)C3C(=O)N(CC)C(=O)C3N1C2c1cccs1 (configuration not stated)	i	i	i	i	i
CC(=O)Cc1nsc(NC(=O)c2cccs2)n1	i	i	i	i	i
COc1ccc(C)cc1NS(=O)(=O)c1ccc(NC(=O)CN(c2cc([N+](=O)[O-])ccc2C)S(C)(=O)=O)cc1	i	i	i	i	i
O=C(C1CC1)N1CCc2cc(S(=O)(=O)N3CCOCC3)ccc21	i	i	i	i	i
O=S(=O)(NCC(c1cccnc1)N1CCN(c2ccccc2)CC1)c1cc(F)ccc1F (configuration not stated)	i	i	97	i	i
Cc1nn(CC(=O)NCc2cc3ccccc3[nH]2)c(C)c1[N+](=O)[O-]	i	i	i	i	i
O=C(c1ccccc1F)N(NC(=O)C(O)(c1ccccc1)c1ccccc1)c1ccccc1	i	i	i	i	i
O=C(O)C(Cc1c[nH]c2ccccc12)N1C(=O)C2C3c4ccccc4C(c4ccccc43)C2C1=O (configuration not stated)	i	nt	i	nt	i
CCCCC(=O)NC(=S)Nc1cccc(NC(=O)c2ccccc2)c1	i	nt	98	nt	i
CC1(C)CC(=O)c2cc(C(=O)Nn3cnnc3)c(=O)n(-c3ccccc3)c2C1	i	i	i	i	i
CC(C)Sc1nc(C(F)(F)F)cc(=O)n1-c1ccccc1	i	i	i	i	i
CC(=O)Nc1ccc(SCC(=O)Nc2cc(C)on2)cc1	i	nt	i	nt	i
Cc1cc(=O)[nH]c(SCC(=O)Nc2ncc(S(=O)(=O)c3ccc([N+](=O)[O-])cc3)s2)n1	i	nt	i	nt	i
CCN(CC)S(=O)(=O)c1ccc(OC(C)C)c(NC(=O)c2c3c(nc4ccccc24)CCN(Cc2ccccc2)C3)c1	i	i	58	i	i
CC(N1CCOC1=O)S(=O)(=O)c1ccccc1 (configuration not stated)	i	i	i	i	2
O=Nc1c(O)n(Cc2ccc(Cl)c(Cl)c2)c2ccccc12	i	i	77	i	i
CC(C)c1[nH]nc2c1C(c1cccs1)C(C#N)=C(N)O2 (configuration not stated)	i	i	59	i	i
CCOC(=O)c1sc2ncn(C(CC)C(=O)OCC)c(=O)c2c1C (configuration not stated)	i	i	99.1	i	i

Screening data deposited in PubChem by several laboratories.
